In ChEMBL document CHEMBL5674867, “The SUV39H1 inhibitor chaetocin induces differentiation and shows synergistic cytotoxicity with other epigenetic drugs in acute myeloid leukemia cells” (Blood Cancer J, 2015) one finds Activity, IC50 and inhibition data, which are given here for three compounds.

For assay [1], the system named is U-937. Briefly: Induction of myeloid differentiation in human U-937 cells at 50 nM measured after 12 hrs by Liu's staining method. It is filed as functional, cell-based. The gist of the method: (§1)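 Cells received single epigenetic inhibitors or combinations and were collected by cytospin. After Liu's staining (reagent A 1 min, reagent B 2.5 min), differentiated cells were counted under a light microscope. Mean ± s.e. of three independent experiments.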

The subject of assay [2] is KG-1a. Briefly: Induction of myeloid differentiation in human KG-1a cells at 50 nM measured after 12 hrs by Liu's staining method. It is filed as functional, cell-based. The gist of the method:
as §1

The subject of assay [3] is HL-60. Briefly: Induction of myeloid differentiation in human HL-60 cells at 50 nM measured after 12 hrs by Liu's staining method. It is filed as functional, cell-based. The gist of the method: as §1
Assay [4] concerns U-937. Briefly: Cytotoxicity against human U-937 cells assessed as decrease in cell viability measured after 24 hrs by MTT assay. It is filed as functional, cell-based. The settings on record: U-937, 24 h. The gist of the method:
(§2)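 MTT viability read 24 h after exposure over a low concentration range (0–25 μM for one inhibitor, 0–100 for the other as printed). IC50 was derived for each line. Culture: HL-60 and U937 in RPMI + 10% FBS, KG-1a in IMDM + 15% FBS.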
For orientation: Tetrazolium assays rely on reduction of a dye to a coloured formazan, in cell work by metabolically active cells.

The test system of assay [5] is KG-1a. Briefly: Cytotoxicity against human KG-1a cells at 20 nM assessed as decrease in cell viability in combination with 0.5 uM SAHA measured after 24 hrs by MTT assay. It is filed as functional.
Assay [6] deals with KG-1a. Briefly: Cytotoxicity against human KG-1a cells assessed as decrease in cell viability measured after 48 hrs by MTT assay. It is filed as functional, cell-based.
Assay [7] relates to U-937. Briefly: Cytotoxicity against human U-937 cells at 20 nM assessed as decrease in cell viability in combination with 0.5 uM SAHA measured after 24 hrs by MTT assay. It is filed as functional.
For assay [8], the system named is KG-1a. Briefly: Cytotoxicity against human KG-1a cells assessed as decrease in cell viability measured after 24 hrs by MTT assay. It is filed as functional, cell-based. Summed up:
as §2

In assay [9] the test system is HL-60. Briefly: Cytotoxicity against human HL-60 cells assessed as decrease in cell viability measured after 48 hrs by MTT assay. It is filed as functional, cell-based. The following applies: HL-60, 48 h.
In assay [10] the test system is HL-60. Briefly: Cytotoxicity against human HL-60 cells assessed as decrease in cell viability measured after 24 hrs by MTT assay. The following applies: HL-60, 24 h. It is filed as functional, cell-based. Summed up:
as §2

Assay [11] deals with U-937. Briefly: Cytotoxicity against human U-937 cells assessed as decrease in cell viability measured after 48 hrs by MTT assay. The settings on record: U-937, 48 h. It is filed as functional, cell-based.
Assay [12] relates to HL-60. Briefly: Cytotoxicity against human HL-60 cells at 20 nM assessed as decrease in cell viability in combination with 0.5 uM SAHA measured after 24 hrs by MTT assay. It is filed as functional.
The target in assay [13] is T1, Histone-lysine N-methyltransferase SUV39H1 (Homo sapiens) (UniProt O43463).
T1 sequence (whole entry): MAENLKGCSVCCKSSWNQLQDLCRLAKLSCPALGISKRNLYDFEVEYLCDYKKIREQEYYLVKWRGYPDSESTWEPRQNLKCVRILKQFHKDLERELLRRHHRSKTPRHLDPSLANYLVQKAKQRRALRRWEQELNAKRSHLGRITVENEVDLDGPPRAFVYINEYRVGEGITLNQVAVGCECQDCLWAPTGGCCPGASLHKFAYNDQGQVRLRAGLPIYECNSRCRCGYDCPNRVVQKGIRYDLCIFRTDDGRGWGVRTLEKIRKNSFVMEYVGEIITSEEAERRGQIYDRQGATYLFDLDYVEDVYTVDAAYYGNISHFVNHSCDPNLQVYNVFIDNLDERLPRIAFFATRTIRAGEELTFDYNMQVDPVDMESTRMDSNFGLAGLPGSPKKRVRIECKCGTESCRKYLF
The following applies: KG-1a, dose 20.0 nM, time 48.0 hrs.

Assay [14] has as its system HL-60. Briefly: Induction of myeloid differentiation in human HL-60 cells at 20 nM assessed as reduction of nucleus to cytoplasm ratio measured after 12 hrs by Liu's staining method. It is filed as functional, cell-based. The gist of the method:
(§3)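 Cells exposed 12 h were spun onto slides by cytospin. They were stained with Liu's reagent A for 1 min, then reagent B for 2.5 min, and morphology was examined by light microscopy.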

The subject of assay [15] is U-937. Briefly: Induction of myeloid differentiation in human U-937 cells at 20 nM assessed as increase in CD11b mRNA expression measured after 48 hrs by RT-PCR assay. It is filed as functional, cell-based. Summed up:
(§4)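 Treatment was 48 h. Total RNA (1 µg) was reverse transcribed, then SYBR green real-time PCR was run with actin as internal control: 95 °C 5 min, then 30 cycles of 95 °C/45 s, 60 °C/45 s, 72 °C/45 s. Mean ± s.e. of three independent experiments, compared with untreated control.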

Assay [16] has as its target T1, Histone-lysine N-methyltransferase SUV39H1 (Homo sapiens). The settings on record: KG-1a, dose 20.0 nM, time 48.0 hrs. This is another data set of the same source.
The target is the same in assay [17]. The settings on record: KG-1a, dose 20.0 nM, time 48.0 hrs. The source holds these as a separate data set.
For assay [18], the system named is HL-60. Briefly: Induction of myeloid differentiation in human HL-60 cells at 20 nM assessed as decrease in SUV39H1 mRNA expression measured after 48 hrs by RT-PCR assay. It is filed as functional, cell-based. Summed up: as §4
Assay [19] relates to KG-1a. Briefly: Induction of myeloid differentiation in human KG-1a cells at 20 nM assessed as increase in CD11b mRNA expression measured after 48 hrs by RT-PCR assay. It is filed as functional, cell-based. Summed up: as §4
The test system of assay [20] is U-937. Briefly: Induction of myeloid differentiation in human U-937 cells at 20 nM in combination with 0.5 uM SAHA measured after 12 hrs by Liu's staining method. It is filed as functional, cell-based. Summed up:
as §1

In assay [21] the test system is KG-1a. Briefly: Induction of myeloid differentiation in human KG-1a cells at 20 nM assessed as reduction of nucleus to cytoplasm ratio measured after 12 hrs by Liu's staining method. It is filed as functional, cell-based. Summed up: as §3
The target of assay [22] is T1, Histone-lysine N-methyltransferase SUV39H1 (Homo sapiens). The settings on record: U-937, dose 20.0 nM, time 48.0 hrs.
The target is the same in assay [23]. The settings on record: HL-60, dose 20.0 nM, time 48.0 hrs.
The target is the same in assay [24]. The following applies: HL-60, dose 20.0 nM, time 48.0 hrs. The source holds these as a separate data set.
Assay [25] concerns HL-60. Briefly: Induction of myeloid differentiation in human HL-60 cells at 20 nM assessed as appearance of nuclear segmentation measured after 12 hrs by Liu's staining method. It is filed as functional, cell-based. The gist of the method: as §3
Assay [26] has as its target T1, Histone-lysine N-methyltransferase SUV39H1 (Homo sapiens). The following applies: U-937, dose 20.0 nM, time 48.0 hrs. This is another data set of the same source.
Assay [27] concerns HL-60. Briefly: Induction of myeloid differentiation in human HL-60 cells at 20 nM in combination with 0.5 uM SAHA measured after 12 hrs by Liu's staining method. It is filed as functional, cell-based. Summed up:
as §1

Assay [28] relates to HL-60. Briefly: Induction of myeloid differentiation in human HL-60 cells at 20 nM assessed as increase in CD11b mRNA expression measured after 48 hrs by RT-PCR assay. It is filed as functional, cell-based. Summed up: as §4
Assay [29] deals with T1, Histone-lysine N-methyltransferase SUV39H1 (Homo sapiens). The settings on record: KG-1a, dose 20.0 nM, time 48.0 hrs. This is another data set of the same source.
For assay [30], the system named is KG-1a. Briefly: Induction of myeloid differentiation in human KG-1a cells at 20 nM assessed as appearance of nuclear segmentation measured after 12 hrs by Liu's staining method. It is filed as functional, cell-based. Summed up:
as §3

For assay [31], the system named is U-937. Briefly: Induction of myeloid differentiation in human U-937 cells at 20 nM assessed as decrease in SUV39H1 mRNA expression measured after 48 hrs by RT-PCR assay. It is filed as functional, cell-based. The gist of the method:
as §4

Assay [32] deals with HL-60. Briefly: Induction of myeloid differentiation in human HL-60 cells at 20 nM assessed as decrease in G9a mRNA expression measured after 48 hrs by RT-PCR assay. It is filed as functional, cell-based. The gist of the method:
as §4

The target in assay [33] is T1, Histone-lysine N-methyltransferase SUV39H1 (Homo sapiens). The settings on record: HL-60, dose 20.0 nM, time 48.0 hrs. This is another data set of the same source.
Assay [34] shares this target. The following applies: U-937, dose 20.0 nM, time 48.0 hrs. This is another data set of the same source.
Assay [35] has as its system KG-1a. Briefly: Induction of myeloid differentiation in human KG-1a cells at 20 nM assessed as decrease in SUV39H1 mRNA expression measured after 48 hrs by RT-PCR assay. It is filed as functional, cell-based. The gist of the method: as §4
The target in assay [36] is T1, Histone-lysine N-methyltransferase SUV39H1 (Homo sapiens). The settings on record: HL-60, dose 20.0 nM, time 48.0 hrs. The source holds these as a separate data set.
Assay [37] deals with KG-1a. Briefly: Induction of myeloid differentiation in human KG-1a cells at 20 nM in combination with 0.5 uM SAHA measured after 12 hrs by Liu's staining method. It is filed as functional, cell-based. Summed up:
as §1

Assay [38] has as its target T1, Histone-lysine N-methyltransferase SUV39H1 (Homo sapiens). The following applies: U-937, dose 20.0 nM, time 48.0 hrs. The source holds these as a separate data set.
In assay [39] the test system is U-937. Briefly: Induction of myeloid differentiation in human U-937 cells at 20 nM assessed as decrease in G9a mRNA expression measured after 48 hrs by RT-PCR assay. It is filed as functional, cell-based. Summed up: as §4
Assay [40] deals with KG-1a. Briefly: Induction of myeloid differentiation in human KG-1a cells at 20 nM assessed as decrease in G9a mRNA expression measured after 48 hrs by RT-PCR assay. It is filed as functional, cell-based. The gist of the method:
as §4

Calls of active or inactive are those of the source. No cut-off for these calls is given here.

For orientation: IC50 means the concentration that inhibits the measured activity by half.

For the compound `Cc1sc2c(c1C)C(c1ccc(Cl)cc1)=N[C@@H](CC(=O)OC(C)(C)C)c1nnc(C)n1-2`, the outcome in the assay on U-937 [1], in the assay on KG-1a [2] and in the assay on HL-60 [3] was Active.

On to `CN1C(=O)[C@@]23C[C@]4([C@]56C[C@@]78SS[C@@](CO)(C(=O)N7[C@H]5Nc5ccccc56)N(C)C8=O)c5ccccc5N[C@@H]4N2C(=O)[C@]1(CO)SS3` [CHAETOCIN], for which the IC50 in the assay with U-937 [4] turned out to be 0.096 nM; with KG-1a [6], 0.095 nM; in the assay on KG-1a [8], 0.103 nM; in the assay with HL-60 [9] it was 0.127 nM; in the assay on HL-60 [10] it was 0.153 nM; with U-937 [11], 0.082 nM. The Activity in the assay on KG-1a [5] stood at 40%; in the assay with U-937 [7], 20%; with HL-60 [12], 40%.

Turning to `CN1C(=O)[C@@]23C[C@]4([C@]56C[C@@]78SS[C@@](CO)(C(=O)N7[C@H]5Nc5ccccc56)N(C)C8=O)c5ccccc5N[C@@H]4N2C(=O)[C@]1(CO)SS3`, the inhibition result in assay [13], in assay [16], in assay [17], in [23], in assay [24] and in assay [29] was “Active” each time. The inhibition result in assay [33] and in [36] was “Active” each time. For the same compound, the result with HL-60 [14], in the assay with U-937 [15], in the assay on HL-60 [18], with KG-1a [19], with KG-1a [21] and in the assay on HL-60 [25] was Active. Also, the result in the assay with HL-60 [28], in the assay on KG-1a [30], in the assay on HL-60 [32], with KG-1a [35] and in the assay with KG-1a [40] was Active. Also, the result with U-937 [20], in the assay with HL-60 [27], with U-937 [31], with KG-1a [37] and in the assay with U-937 [39] was inactive. Besides, the inhibition entry in assay [22], in [26], in assay [34] and in assay [38] was “inactive” throughout.
